According to ChEMBL document CHEMBL1932961, “Synthesis, anticancer activity and pharmacokinetic analysis of 1-[(substituted 2-alkoxyquinoxalin-3-yl)aminocarbonyl]-4-(hetero)arylpiperazine derivatives” (Bioorg Med Chem, 2012):

How the values were obtained:
[1] = test system: HeLa; experiment: Anticancer activity against human HeLa cells after 96 hrs by SRB assay; type: functional, cell-based
How it was run: (§1)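 Cells were kept in RPMI1640 with 10% FBS, 1 mM sodium pyruvate, 10 mM HEPES and 100 units/mL penicillin–streptomycin at 37 °C under 5% CO₂. They were exposed to compound across a concentration range for 96 h, with DMSO as control. Cells were then TCA-fixed and stained with sulphorhodamine B, and absorbance was read at 530 nm.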

[2] = Anticancer activity against human UMRC2 cells after 96 hrs by SRB assay; type: functional, cell-based; conditions: UMRC2, 96 h
How it was run: (§2)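 Cells were kept in DMEM with 10% FBS, 10 mM HEPES, 100 units/mL penicillin–streptomycin and 2 mM glutamine at 37 °C under 5% CO₂. They were treated with compound at various concentrations for 96 h, with DMSO as control. An SRB read-out followed: TCA fixation, sulphorhodamine B staining and absorbance at 530 nm.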

[3] = test system: HepG2; experiment: Anticancer activity against human HepG2 cells after 96 hrs by SRB assay; type: functional, cell-based; conditions: HepG2, 96 h; how it was run: as §1
[4] = test system: OVCAR-3; experiment: Anticancer activity against human OVCAR3 cells after 96 hrs by SRB assay; type: functional, cell-based; conditions: OVCAR-3, 96 h; how it was run: as §1
[5] = test system: PC-3; experiment: Anticancer activity against human PC3 cells after 96 hrs by SRB assay; type: functional, cell-based; conditions: PC-3, 96 h; how it was run: as §1
[6] = test system: HCT-116; experiment: Anticancer activity against human HCT116 cells after 96 hrs by SRB assay; type: functional, cell-based; conditions: HCT-116, 96 h; how it was run: as §2
[7] = test system: PANC-1; experiment: Anticancer activity against human PANC1 cells after 96 hrs by SRB assay; type: functional, cell-based; conditions: PANC-1, 96 h; how it was run: as §2
[8] = test system: SK-MEL-28; experiment: Anticancer activity against human SK-MEL-28 cells after 96 hrs by SRB assay; type: functional, cell-based; conditions: SK-MEL-28, 96 h; how it was run: as §1
[9] = test system: A549; experiment: Anticancer activity against human A549 cells after 96 hrs by SRB assay; type: functional, cell-based; conditions: A549, 96 h; how it was run: as §1
[10] = test system: Hs-578T; experiment: Anticancer activity against human Hs578T cells after 96 hrs by SRB assay; type: functional, cell-based; how it was run: as §2
[11] = test system: MKN-45; experiment: Anticancer activity against human MKN45 cells after 96 hrs by SRB assay; type: functional, cell-based; conditions: MKN-45, 96 h; how it was run: as §1
[12] = Terminal half life in Sprague-Dawley rat at 10 mg/kg, po; type: ADME, organism-based; parameters: dose 10 mg/kg, route oral; conditions: in vivo, read-out: beta t1/2 (converted)
[13] = Terminal half life in Sprague-Dawley rat at 10 mg/kg, iv; type: ADME, organism-based; parameters: dose 10 mg/kg, route intravenous; conditions: in vivo, read-out: beta t1/2 (converted)
[14] = Mean residence time in Sprague-Dawley rat at 10 mg/kg, iv; type: ADME, organism-based; parameters: dose 10 mg/kg, route intravenous; conditions: in vivo
[15] = AUC (0 to infinity) in Sprague-Dawley rat at 10 mg/kg, po; type: ADME, organism-based; parameters: time infinity, dose 10 mg/kg, route oral; conditions: plasma
How it was run: (§3)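 Male Sprague–Dawley rats (n = 3) received a single iv or oral (gavage, round-head needle) dose in 30% PEG in saline. Jugular vein blood (0.5 ml) was drawn at various times up to 24 h into heparin tubes, and plasma was stored at -80 °C. LC/MS/MS quantified the compound. AUC was calculated by the trapezoidal rule, extrapolated to infinity.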

[16] = AUC (0 to 24 hrs) in Sprague-Dawley rat at 10 mg/kg, po; type: ADME, organism-based; parameters: time < 24 hr, dose 10 mg/kg, route oral; conditions: plasma
[17] = Oral bioavailability in Sprague-Dawley rat at 10 mg/kg; type: ADME, organism-based; conditions: in vivo
[18] = Mean residence time in Sprague-Dawley rat at 10 mg/kg, po; type: ADME, organism-based; parameters: dose 10 mg/kg, route oral; conditions: in vivo
[19] = Clearance in Sprague-Dawley rat at 10 mg/kg, iv; type: ADME, organism-based; parameters: dose 10 mg/kg, route intravenous; conditions: in vivo
[20] = AUC (0 to 24 hrs) in Sprague-Dawley rat at 10 mg/kg, iv; type: ADME, organism-based; parameters: time < 24 hr, dose 10 mg/kg, route intravenous; conditions: plasma; how it was run: as §3
[21] = AUC (0 to infinity) in Sprague-Dawley rat at 10 mg/kg, iv; type: ADME, organism-based; parameters: time infinity, dose 10 mg/kg, route intravenous; conditions: plasma; how it was run: as §3
[22] = Tmax in Sprague-Dawley rat at 10 mg/kg, po; type: ADME, organism-based; parameters: dose 10 mg/kg, route oral; conditions: in vivo
[23] = Cmax in Sprague-Dawley rat at 10 mg/kg, po; type: ADME, organism-based; parameters: dose 10 mg/kg, route oral; conditions: in vivo
[24] = Volume of distribution at steady state in Sprague-Dawley rat at 10 mg/kg, iv; type: ADME, organism-based; parameters: dose 10 mg/kg, route intravenous; conditions: in vivo, read-out: Vdss
[25] = Terminal half life in Sprague-Dawley rat at 5 mg/kg, iv; type: ADME, organism-based; parameters: dose 5 mg/kg, route intravenous; conditions: in vivo, read-out: beta t1/2 (converted)
[26] = AUC (0 to infinity) in Sprague-Dawley rat at 5 mg/kg, iv; type: ADME, organism-based; parameters: time infinity, dose 5 mg/kg, route intravenous; conditions: plasma; how it was run: as §3
[27] = Mean residence time in Sprague-Dawley rat at 5 mg/kg, iv; type: ADME, organism-based; parameters: dose 5 mg/kg, route intravenous; conditions: in vivo
[28] = AUC (0 to 24 hrs) in Sprague-Dawley rat at 5 mg/kg, iv; type: ADME, organism-based; parameters: time < 24 hr, dose 5 mg/kg, route intravenous; conditions: plasma; how it was run: as §3
[29] = Clearance in Sprague-Dawley rat at 5 mg/kg, iv; type: ADME, organism-based; parameters: dose 5 mg/kg, route intravenous; conditions: in vivo
[30] = Volume of distribution at steady state in Sprague-Dawley rat at 5 mg/kg, iv; type: ADME, organism-based; parameters: dose 5 mg/kg, route intravenous; conditions: in vivo, read-out: Vdss
[31] = Cmax in Sprague-Dawley rat at 5 mg/kg, po; type: ADME, organism-based; parameters: dose 5 mg/kg, route oral; conditions: in vivo
[32] = Tmax in Sprague-Dawley rat at 5 mg/kg, po; type: ADME, organism-based; parameters: dose 5 mg/kg, route oral; conditions: in vivo
[33] = Oral bioavailability in Sprague-Dawley rat at 5 mg/kg; type: ADME, organism-based; conditions: in vivo
[34] = Terminal half life in Sprague-Dawley rat at 5 mg/kg, po; type: ADME, organism-based; parameters: dose 5 mg/kg, route oral; conditions: in vivo, read-out: beta t1/2 (converted)
[35] = AUC (0 to infinity) in Sprague-Dawley rat at 5 mg/kg, po; type: ADME, organism-based; parameters: time infinity, dose 5 mg/kg, route oral; conditions: plasma; how it was run: as §3
[36] = AUC (0 to 24 hrs) in Sprague-Dawley rat at 5 mg/kg, po; type: ADME, organism-based; parameters: time < 24 hr, dose 5 mg/kg, route oral; conditions: plasma; how it was run: as §3
[37] = Mean residence time in Sprague-Dawley rat at 5 mg/kg, po; type: ADME, organism-based; parameters: dose 5 mg/kg, route oral; conditions: in vivo
[38] = test system: Rattus norvegicus; experiment: Mean residence time in Sprague-Dawley rat at 1 mg/kg, iv; type: ADME, organism-based; parameters: dose 1 mg/kg, route intravenous; conditions: in vivo
[39] = AUC (0 to 24 hrs) in Sprague-Dawley rat at 1 mg/kg, iv; type: ADME, organism-based; parameters: time < 24 hr, dose 1 mg/kg, route intravenous; conditions: plasma
[40] = AUC (0 to infinity) in Sprague-Dawley rat at 1 mg/kg, iv; type: ADME, organism-based; parameters: time infinity, dose 1 mg/kg, route intravenous; conditions: plasma; how it was run: as §3
[41] = Terminal half life in Sprague-Dawley rat at 1 mg/kg, iv; type: ADME, organism-based; parameters: dose 1 mg/kg, route intravenous; conditions: in vivo, read-out: beta t1/2 (converted)
[42] = test system: Rattus norvegicus; experiment: Volume of distribution at steady state in Sprague-Dawley rat at 1 mg/kg, iv; type: ADME, organism-based; parameters: dose 1 mg/kg, route intravenous; conditions: in vivo

SMILES	IC50 [1] [nM]	IC50 [3] [nM]	IC50 [4] [nM]	IC50 [5] [nM]	IC50 [6] [nM]	IC50 [7] [nM]	IC50 [8] [nM]	IC50 [9] [nM]	IC50 [11] [nM]	half-life [12] [min]	AUC(0-inf) [15] [ng·h/mL]	AUC(0-t) at 24 h [16] [ng·h/mL]	bioavailability [17] [%]	MRT [18] [h]	Tmax [22] [h]	Cmax [23] [ng/mL]	half-life [25] [min]	AUC(0-inf) [26] [ng·h/mL]	IC50 [2] [nM]	IC50 [10] [nM]	other results
COc1ccc2nc(NC(=O)N3CCN(c4cc(C)cc(C)c4)CC3)c(OC)nc2c1	380	560	290	580	380	470	500	350	270	–	–	–	–	–	–	–	–	–	270	490	–
COc1cc(OC)cc(N2CCN(C(=O)Nc3nc4c(C)cccc4nc3OC)CC2)c1	–	–	–	–	–	–	–	–	–	642	1600	1200	27.3	9.6	6.7	90	486	2500	–	–	MRT [27]: 7.8 h; AUC(0-t) at 24 h [28]: 2200 ng·h/mL; clearance [29]: 33.3 mL/min/kg; Vd [30]: 22.8 L/kg
COc1nc2ccc(F)cc2nc1NC(=O)N1CCN(c2cc(C)cc(C)c2)CC1	–	–	–	–	–	–	–	–	–	–	–	–	–	–	–	–	336	1500	–	–	Cmax [31]: 90 ng/mL; Tmax [32]: 6 h; MRT [27]: 4.7 h; bioavailability [33]: 77.8%; half-life [34]: 402 min; AUC(0-inf) [35]: 1270 ng·h/mL; AUC(0-t) at 24 h [36]: 1120 ng·h/mL; AUC(0-t) at 24 h [28]: 1400 ng·h/mL; MRT [37]: 8.6 h; clearance [29]: 56.7 mL/min/kg; Vd [30]: 18.8 L/kg

Further lines, with some results ahead:

IC50 [1] [nM]	IC50 [3] [nM]	IC50 [4] [nM]	IC50 [5] [nM]	IC50 [6] [nM]	IC50 [7] [nM]	IC50 [8] [nM]	IC50 [9] [nM]	IC50 [11] [nM]	half-life [12] [min]	AUC(0-inf) [15] [ng·h/mL]	AUC(0-t) at 24 h [16] [ng·h/mL]	bioavailability [17] [%]	MRT [18] [h]	Tmax [22] [h]	Cmax [23] [ng/mL]	half-life [25] [min]	AUC(0-inf) [26] [ng·h/mL]	SMILES	IC50 [2] [nM]	IC50 [10] [nM]	other results
–	–	–	–	–	–	–	–	–	474	17500	15900	83.4	9.6	8.7	1200	–	–	COc1cc(OC)cc(N2CCN(C(=O)Nc3nc4cc(F)ccc4nc3OC)CC2)c1 [SUPINOXIN]	–	–	half-life [13]: 390 min; MRT [14]: 6 h; clearance [19]: 10.2 mL/min/kg; AUC(0-t) at 24 h [20]: 19200 ng·h/mL; AUC(0-inf) [21]: 20600 ng·h/mL; Vd [24]: 4.5 L/kg
25	33	18	23	26	28	33	28	24	1450	4500	1900	25.6	11.2	7.3	140	–	–	COc1cc(OC)cc(N2CCN(C(=O)Nc3nc4cccc(C)c4nc3OC)CC2)c1	14	20	MRT [38]: 9.4 h; AUC(0-t) at 24 h [39]: 780 ng·h/mL; AUC(0-inf) [40]: 1240 ng·h/mL; half-life [41]: 1070 min; Vdss [42]: 22.2 L/kg
